# Measured values as given in ChEMBL document CHEMBL1122046, “Quaternary heterocyclylamino beta-lactams: a generic alternative to the classical acylamino side chain” (1982).
# Tested on: Escherichia coli
# Assay: MIC against aerobic organism Escherichia coli strain 2891
# Assay type: functional
# Conditions: Escherichia coli; read-out: MIC
# Method in brief: (§1)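 Agar-dilution MIC in µg/mL against aerobic bacterial strains on tryptocase soy agar, with inoculum applied as spots. Most series used 10^5 cfu per spot, and a later series used 10^4 cfu per spot. In some tables, footnoted strains were instead tested on Mueller-Hinton or nutrient agar. β-Lactamase-producing strains are flagged.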
row,Structure (SMILES),MIC [µg/mL]
1,Cn1nnnc1SCC1=C(C(=O)[O-])N2C(=O)[C@@H](Nc3cc[n+](Cc4ccc(F)cc4)cc3)[C@H]2SC1,< 0.06
2,CCO[n+]1ccc(N[C@@H]2C(=O)N3C(C(=O)[O-])=C(CSc4nnnn4C)CS[C@H]23)cc1,0.125
3,O=C([O-])CSc1nnc(SCC2=C(C(=O)[O-])N3C(=O)[C@@H](Nc4cc[n+](Cc5ccccc5)cc4)[C@H]3SC2)s1.[Na+],< 0.125

# More lines, now with the values ahead:
row,MIC [µg/mL],Structure (SMILES)
1,< 0.06,O=C([O-])C1=C(C[n+]2ccccc2)CS[C@@H]2[C@H]([N-]c3cc[n+](Cc4ccccc4)cc3)C(=O)N12
2,< 0.06,O=C([O-])C1=C(CSc2cc[n+](Cc3ccccc3)cc2)CS[C@@H]2[C@H]([N-]c3cc[n+](Cc4ccccc4)cc3)C(=O)N12

# Tested on: Klebsiella aerogenes
# Assay: Minimum inhibitory concentration against aerobic organism Enterobacter aerogenes strain 2828
# Assay type: functional
# Conditions: not given
# Method in brief: as §1
row,Structure (SMILES),MIC [µg/mL]
1,Cn1nnnc1SCC1=C(C(=O)[O-])N2C(=O)[C@@H](Nc3cc[n+](Cc4ccc(F)cc4)cc3)[C@H]2SC1,1
2,CCO[n+]1ccc(N[C@@H]2C(=O)N3C(C(=O)[O-])=C(CSc4nnnn4C)CS[C@H]23)cc1,32
3,O=C([O-])CSc1nnc(SCC2=C(C(=O)[O-])N3C(=O)[C@@H](Nc4cc[n+](Cc5ccccc5)cc4)[C@H]3SC2)s1.[Na+],0.5

# More lines, now with the values ahead:
row,MIC [µg/mL],Structure (SMILES)
1,2,O=C([O-])C1=C(C[n+]2ccccc2)CS[C@@H]2[C@H]([N-]c3cc[n+](Cc4ccccc4)cc3)C(=O)N12
2,1,O=C([O-])C1=C(CSc2cc[n+](Cc3ccccc3)cc2)CS[C@@H]2[C@H]([N-]c3cc[n+](Cc4ccccc4)cc3)C(=O)N12

# Tested on: Enterobacter cloacae
# Assay: Minimum inhibitory concentration against aerobic organism Enterobacter cloacae strain 2646
# Assay type: functional
# Conditions: Enterobacter cloacae; read-out: MIC
# Method in brief: as §1
row,Structure (SMILES),MIC [µg/mL]
1,Cn1nnnc1SCC1=C(C(=O)[O-])N2C(=O)[C@@H](Nc3cc[n+](Cc4ccc(F)cc4)cc3)[C@H]2SC1,0.125
2,CCO[n+]1ccc(N[C@@H]2C(=O)N3C(C(=O)[O-])=C(CSc4nnnn4C)CS[C@H]23)cc1,1
3,O=C([O-])CSc1nnc(SCC2=C(C(=O)[O-])N3C(=O)[C@@H](Nc4cc[n+](Cc5ccccc5)cc4)[C@H]3SC2)s1.[Na+],0.05

# Second part, the compound after the results:
row,MIC [µg/mL],Structure (SMILES)
1,0.125,O=C([O-])C1=C(C[n+]2ccccc2)CS[C@@H]2[C@H]([N-]c3cc[n+](Cc4ccccc4)cc3)C(=O)N12
2,< 0.06,O=C([O-])C1=C(CSc2cc[n+](Cc3ccccc3)cc2)CS[C@@H]2[C@H]([N-]c3cc[n+](Cc4ccccc4)cc3)C(=O)N12

# Tested on: Klebsiella pneumoniae
# Assay: Minimum inhibitory concentration against aerobic organism Klebsiella pneumoniae strain 4005
# Assay type: functional
# Conditions: not given
# Method in brief: as §1
row,Structure (SMILES),MIC [µg/mL]
1,Cn1nnnc1SCC1=C(C(=O)[O-])N2C(=O)[C@@H](Nc3cc[n+](Cc4ccc(F)cc4)cc3)[C@H]2SC1,8
2,CCO[n+]1ccc(N[C@@H]2C(=O)N3C(C(=O)[O-])=C(CSc4nnnn4C)CS[C@H]23)cc1,128
3,O=C([O-])CSc1nnc(SCC2=C(C(=O)[O-])N3C(=O)[C@@H](Nc4cc[n+](Cc5ccccc5)cc4)[C@H]3SC2)s1.[Na+],1

# Next, values leading:
row,MIC [µg/mL],Structure (SMILES)
1,32,O=C([O-])C1=C(C[n+]2ccccc2)CS[C@@H]2[C@H]([N-]c3cc[n+](Cc4ccccc4)cc3)C(=O)N12
2,32,O=C([O-])C1=C(CSc2cc[n+](Cc3ccccc3)cc2)CS[C@@H]2[C@H]([N-]c3cc[n+](Cc4ccccc4)cc3)C(=O)N12

# Tested on: Morganella morganii
# Assay: Minimum inhibitory concentration against aerobic organism Morganella morganii strain 2833
# Assay type: functional
# Conditions: Morganella morganii; read-out: MIC
# Method in brief: as §1
row,Structure (SMILES),MIC [µg/mL]
1,Cn1nnnc1SCC1=C(C(=O)[O-])N2C(=O)[C@@H](Nc3cc[n+](Cc4ccc(F)cc4)cc3)[C@H]2SC1,32
2,CCO[n+]1ccc(N[C@@H]2C(=O)N3C(C(=O)[O-])=C(CSc4nnnn4C)CS[C@H]23)cc1,> 128
3,O=C([O-])CSc1nnc(SCC2=C(C(=O)[O-])N3C(=O)[C@@H](Nc4cc[n+](Cc5ccccc5)cc4)[C@H]3SC2)s1.[Na+],16

# The remaining lines, values ahead:
row,MIC [µg/mL],Structure (SMILES)
1,> 128,O=C([O-])C1=C(C[n+]2ccccc2)CS[C@@H]2[C@H]([N-]c3cc[n+](Cc4ccccc4)cc3)C(=O)N12
2,> 128,O=C([O-])C1=C(CSc2cc[n+](Cc3ccccc3)cc2)CS[C@@H]2[C@H]([N-]c3cc[n+](Cc4ccccc4)cc3)C(=O)N12

# Tested on: Pseudomonas aeruginosa
# Assay: Minimum inhibitory concentration against aerobic organism Pseudomonas aeruginosa strain 2835
# Assay type: functional
# Conditions: not given
# Method in brief: as §1
row,Structure (SMILES),MIC [µg/mL]
1,Cn1nnnc1SCC1=C(C(=O)[O-])N2C(=O)[C@@H](Nc3cc[n+](Cc4ccc(F)cc4)cc3)[C@H]2SC1,> 128
2,CCO[n+]1ccc(N[C@@H]2C(=O)N3C(C(=O)[O-])=C(CSc4nnnn4C)CS[C@H]23)cc1,> 128
3,O=C([O-])CSc1nnc(SCC2=C(C(=O)[O-])N3C(=O)[C@@H](Nc4cc[n+](Cc5ccccc5)cc4)[C@H]3SC2)s1.[Na+],128

# Continued, values first:
row,MIC [µg/mL],Structure (SMILES)
1,64,O=C([O-])C1=C(C[n+]2ccccc2)CS[C@@H]2[C@H]([N-]c3cc[n+](Cc4ccccc4)cc3)C(=O)N12
2,> 128,O=C([O-])C1=C(CSc2cc[n+](Cc3ccccc3)cc2)CS[C@@H]2[C@H]([N-]c3cc[n+](Cc4ccccc4)cc3)C(=O)N12

# Tested on: Proteus mirabilis
# Assay: Minimum inhibitory concentration against aerobic organism Proteus mirabilis strain 2830
# Assay type: functional
# Conditions: Proteus mirabilis; read-out: MIC
# Method in brief: as §1
row,Structure (SMILES),MIC [µg/mL]
1,Cn1nnnc1SCC1=C(C(=O)[O-])N2C(=O)[C@@H](Nc3cc[n+](Cc4ccc(F)cc4)cc3)[C@H]2SC1,64
2,CCO[n+]1ccc(N[C@@H]2C(=O)N3C(C(=O)[O-])=C(CSc4nnnn4C)CS[C@H]23)cc1,> 128
3,O=C([O-])CSc1nnc(SCC2=C(C(=O)[O-])N3C(=O)[C@@H](Nc4cc[n+](Cc5ccccc5)cc4)[C@H]3SC2)s1.[Na+],64

# Next, values leading:
row,MIC [µg/mL],Structure (SMILES)
1,> 128,O=C([O-])C1=C(C[n+]2ccccc2)CS[C@@H]2[C@H]([N-]c3cc[n+](Cc4ccccc4)cc3)C(=O)N12
2,128,O=C([O-])C1=C(CSc2cc[n+](Cc3ccccc3)cc2)CS[C@@H]2[C@H]([N-]c3cc[n+](Cc4ccccc4)cc3)C(=O)N12

# Tested on: Proteus vulgaris
# Assay: Minimum inhibitory concentration against aerobic organism Proteus vulgaris strain 2829
# Assay type: functional
# Conditions: Proteus vulgaris; read-out: MIC
# Method in brief: as §1
row,Structure (SMILES),MIC [µg/mL]
1,Cn1nnnc1SCC1=C(C(=O)[O-])N2C(=O)[C@@H](Nc3cc[n+](Cc4ccc(F)cc4)cc3)[C@H]2SC1,0.25
2,CCO[n+]1ccc(N[C@@H]2C(=O)N3C(C(=O)[O-])=C(CSc4nnnn4C)CS[C@H]23)cc1,0.25
3,O=C([O-])CSc1nnc(SCC2=C(C(=O)[O-])N3C(=O)[C@@H](Nc4cc[n+](Cc5ccccc5)cc4)[C@H]3SC2)s1.[Na+],< 0.125

# More lines, now with the values ahead:
row,MIC [µg/mL],Structure (SMILES)
1,0.25,O=C([O-])C1=C(C[n+]2ccccc2)CS[C@@H]2[C@H]([N-]c3cc[n+](Cc4ccccc4)cc3)C(=O)N12
2,< 0.06,O=C([O-])C1=C(CSc2cc[n+](Cc3ccccc3)cc2)CS[C@@H]2[C@H]([N-]c3cc[n+](Cc4ccccc4)cc3)C(=O)N12

# Tested on: Salmonella
# Assay: Minimum inhibitory concentration against aerobic organism Salmonella strain 3860
# Assay type: functional
# Conditions: not given
# Method in brief: as §1
row,Structure (SMILES),MIC [µg/mL]
1,Cn1nnnc1SCC1=C(C(=O)[O-])N2C(=O)[C@@H](Nc3cc[n+](Cc4ccc(F)cc4)cc3)[C@H]2SC1,4
2,CCO[n+]1ccc(N[C@@H]2C(=O)N3C(C(=O)[O-])=C(CSc4nnnn4C)CS[C@H]23)cc1,128
3,O=C([O-])CSc1nnc(SCC2=C(C(=O)[O-])N3C(=O)[C@@H](Nc4cc[n+](Cc5ccccc5)cc4)[C@H]3SC2)s1.[Na+],0.25

# Second part, the compound after the results:
row,MIC [µg/mL],Structure (SMILES)
1,2,O=C([O-])C1=C(C[n+]2ccccc2)CS[C@@H]2[C@H]([N-]c3cc[n+](Cc4ccccc4)cc3)C(=O)N12
2,4,O=C([O-])C1=C(CSc2cc[n+](Cc3ccccc3)cc2)CS[C@@H]2[C@H]([N-]c3cc[n+](Cc4ccccc4)cc3)C(=O)N12

# Tested on: Staphylococcus aureus
# Assay: Minimum inhibitory concentration against aerobic organism Staphylococcus aureus strain 2865
# Assay type: functional
# Conditions: not given
# Method in brief: as §1
row,Structure (SMILES),MIC [µg/mL]
1,Cn1nnnc1SCC1=C(C(=O)[O-])N2C(=O)[C@@H](Nc3cc[n+](Cc4ccc(F)cc4)cc3)[C@H]2SC1,0.5
2,CCO[n+]1ccc(N[C@@H]2C(=O)N3C(C(=O)[O-])=C(CSc4nnnn4C)CS[C@H]23)cc1,8
3,O=C([O-])CSc1nnc(SCC2=C(C(=O)[O-])N3C(=O)[C@@H](Nc4cc[n+](Cc5ccccc5)cc4)[C@H]3SC2)s1.[Na+],1

# Further lines, results first:
row,MIC [µg/mL],Structure (SMILES)
1,0.125,O=C([O-])C1=C(C[n+]2ccccc2)CS[C@@H]2[C@H]([N-]c3cc[n+](Cc4ccccc4)cc3)C(=O)N12
2,< 0.06,O=C([O-])C1=C(CSc2cc[n+](Cc3ccccc3)cc2)CS[C@@H]2[C@H]([N-]c3cc[n+](Cc4ccccc4)cc3)C(=O)N12

# Tested on: Staphylococcus aureus
# Assay: Minimum inhibitory concentration against aerobic organism Staphylococcus aureus strain 2868
# Assay type: functional
# Conditions: Staphylococcus aureus; read-out: MIC
# Method in brief: as §1
row,Structure (SMILES),MIC [µg/mL]
1,Cn1nnnc1SCC1=C(C(=O)[O-])N2C(=O)[C@@H](Nc3cc[n+](Cc4ccc(F)cc4)cc3)[C@H]2SC1,1
2,CCO[n+]1ccc(N[C@@H]2C(=O)N3C(C(=O)[O-])=C(CSc4nnnn4C)CS[C@H]23)cc1,> 128
3,O=C([O-])CSc1nnc(SCC2=C(C(=O)[O-])N3C(=O)[C@@H](Nc4cc[n+](Cc5ccccc5)cc4)[C@H]3SC2)s1.[Na+],4

# The remaining lines, values ahead:
row,MIC [µg/mL],Structure (SMILES)
1,0.5,O=C([O-])C1=C(C[n+]2ccccc2)CS[C@@H]2[C@H]([N-]c3cc[n+](Cc4ccccc4)cc3)C(=O)N12
2,0.25,O=C([O-])C1=C(CSc2cc[n+](Cc3ccccc3)cc2)CS[C@@H]2[C@H]([N-]c3cc[n+](Cc4ccccc4)cc3)C(=O)N12

# Tested on: Enterococcus faecalis
# Assay: Minimum inhibitory concentration against aerobic organism Streptococcus faecalis strain 2864
# Assay type: functional
# Conditions: not given
# Method in brief: as §1
row,Structure (SMILES),MIC [µg/mL]
1,Cn1nnnc1SCC1=C(C(=O)[O-])N2C(=O)[C@@H](Nc3cc[n+](Cc4ccc(F)cc4)cc3)[C@H]2SC1,128
2,CCO[n+]1ccc(N[C@@H]2C(=O)N3C(C(=O)[O-])=C(CSc4nnnn4C)CS[C@H]23)cc1,> 128
3,O=C([O-])CSc1nnc(SCC2=C(C(=O)[O-])N3C(=O)[C@@H](Nc4cc[n+](Cc5ccccc5)cc4)[C@H]3SC2)s1.[Na+],> 128

# Now from value to compound:
row,MIC [µg/mL],Structure (SMILES)
1,128,O=C([O-])C1=C(C[n+]2ccccc2)CS[C@@H]2[C@H]([N-]c3cc[n+](Cc4ccccc4)cc3)C(=O)N12
2,64,O=C([O-])C1=C(CSc2cc[n+](Cc3ccccc3)cc2)CS[C@@H]2[C@H]([N-]c3cc[n+](Cc4ccccc4)cc3)C(=O)N12
